{"source": "ChEMBL document CHEMBL5032505", "about": "“Design, Synthesis, and Activity Evaluation of Stereoconfigured Tartarate Derivatives as Potential Anti-inflammatory Agents In Vitro and In Vivo” (J Med Chem, 2021)", "key": {"[1]": {"test_system": "Mus musculus", "assay": "Analgesic activity in Swiss albino mouse assessed as inhibition of acetic acid-induced writhing at 5 mg/kg, ip administered 30 mins prior to acetic acid challenge and measured after 30 mins relative to control", "assay_type": "functional", "set-up": "scale not given: the % may be the effect or the level left", "conditions": "time 60 min, 1 h", "summary_of_the_method": "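Mice pretreated i.p. with indomethacin (10 mg/kg) or test compound (5 mg/kg) 30 min before 0.6% v/v acetic acid injection. Control group also received acetic acid. Animals placed in a transparent box and abdominal writhings counted for 30 min. Six animals per group, one-way ANOVA with Tukey's test, mean ± SEM.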"}, "[2]": {"molecular_target": "Albumin (Homo sapiens, UniProt P02768)", "sequence (P02768 whole entry)": "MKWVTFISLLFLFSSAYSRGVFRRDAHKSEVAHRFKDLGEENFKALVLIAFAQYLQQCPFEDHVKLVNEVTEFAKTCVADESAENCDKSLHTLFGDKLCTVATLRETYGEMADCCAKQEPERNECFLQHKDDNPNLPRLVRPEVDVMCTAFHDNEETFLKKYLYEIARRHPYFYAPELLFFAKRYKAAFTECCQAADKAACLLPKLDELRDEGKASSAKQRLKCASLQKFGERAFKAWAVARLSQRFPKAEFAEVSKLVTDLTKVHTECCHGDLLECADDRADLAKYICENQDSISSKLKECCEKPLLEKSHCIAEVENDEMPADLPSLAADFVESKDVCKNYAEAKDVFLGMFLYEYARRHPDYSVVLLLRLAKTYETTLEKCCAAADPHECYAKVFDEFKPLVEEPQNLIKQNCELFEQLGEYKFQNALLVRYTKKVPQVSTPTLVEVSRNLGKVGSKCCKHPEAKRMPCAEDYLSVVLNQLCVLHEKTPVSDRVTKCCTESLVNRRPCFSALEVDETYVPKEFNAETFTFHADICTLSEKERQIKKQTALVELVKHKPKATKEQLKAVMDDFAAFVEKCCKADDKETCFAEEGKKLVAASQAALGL", "assay": "Binding affinity to HSA assessed as association constant at equilibrium by isothermal titration calorimetry"}, "[3]": {"test_system": "Mus musculus", "assay": "Antiinflammatory activity against Swiss albino mouse assessed as reduction in carragenan-induced paw edema at 20 mg/kg treated 30 mins prior to carrageenan challenge and measured upto 360 mins relative to control", "assay_type": "functional", "set-up": "scale not given: the % may be the effect or the level left", "conditions": "time 390 min, 6.5 h", "summary_of_the_method": "(§1)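 100 μL freshly prepared 1% carrageenan injected into the subplantar hind paw, with indomethacin (10 mg/kg) or test compound given 30 min before. Dose–response arm used 0.5, 2.5, 5, 10, 20 mg/kg. Six animals per group. Paw thickness (mm) read at 15, 30, 60, 120, 180, 240, 300, 360 min. Result expressed as % decrease versus control.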"}, "[4]": {"test_system": "Mus musculus", "assay": "Antiinflammatory activity against Swiss albino mouse assessed as reduction in carragenan-induced paw edema at 10 mg/kg treated 30 mins prior to carrageenan challenge and measured upto 360 mins relative to control", "assay_type": "functional", "set-up": "scale not given: the % may be the effect or the level left", "conditions": "time 390 min, 6.5 h", "summary_of_the_method": "as §1"}, "[5]": {"test_system": "Mus musculus", "assay": "Analgesic activity in Swiss albino mouse assessed as inhibition of acetic acid-induced writhing at 5 mg/kg, ip preincubated for 30 mins with L-NIL followed by compound addition for 30 mins prior to acetic acid challenge and measured after 30 mins", "assay_type": "functional, organism-based", "conditions": "time 60.0 min"}, "[6]": {"assay": "Cmax in Swiss albino mouse at 10 mg/kg, ip measured upto 24 hrs by LC-MS analysis", "assay_type": "ADME, organism-based", "set-up": "route intraperitoneal, dose 10 mg/kg, time <=24", "conditions": "in vivo", "summary_of_the_method": "(§2)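 Swiss albino mice (25−35 g), either sex, 10 groups of three. 10 mg/kg suspended in 0.1% CMC, given i.p. Ketamine anaesthesia (50 mg/kg i.p.). Jugular vein blood taken at 30, 45, 60 min and 2, 3, 4, 6, 8, 11, 24 h into heparinised tubes, triplicate samples per time point.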"}, "[7]": {"molecular_target": "Prostaglandin G/H synthase 1 (Homo sapiens) (UniProt P23219)", "sequence (P23219 whole entry)": "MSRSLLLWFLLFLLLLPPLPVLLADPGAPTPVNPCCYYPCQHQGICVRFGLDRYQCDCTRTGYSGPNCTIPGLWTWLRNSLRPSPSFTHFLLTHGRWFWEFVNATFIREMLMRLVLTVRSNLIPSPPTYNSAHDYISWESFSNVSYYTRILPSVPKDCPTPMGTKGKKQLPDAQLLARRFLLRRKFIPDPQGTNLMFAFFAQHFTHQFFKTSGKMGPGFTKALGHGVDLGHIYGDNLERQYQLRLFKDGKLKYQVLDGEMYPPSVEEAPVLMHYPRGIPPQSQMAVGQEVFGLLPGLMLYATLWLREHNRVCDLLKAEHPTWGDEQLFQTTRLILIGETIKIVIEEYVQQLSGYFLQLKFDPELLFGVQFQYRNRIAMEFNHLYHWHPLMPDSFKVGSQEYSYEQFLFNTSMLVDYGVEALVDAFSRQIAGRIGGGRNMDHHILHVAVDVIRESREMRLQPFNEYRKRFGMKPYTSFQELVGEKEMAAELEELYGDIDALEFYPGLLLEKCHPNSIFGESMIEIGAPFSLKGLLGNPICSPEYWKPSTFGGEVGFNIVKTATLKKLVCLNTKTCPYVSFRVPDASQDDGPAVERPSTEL", "assay": "Inhibition of COX1 in human whole blood assessed as reduction in calcium ionophore-stimulated TXB2 production by ELISA", "assay_type": "tissue-based"}, "[8]": {"molecular_target": "T1, Prostaglandin G/H synthase 2 (Homo sapiens) (UniProt P35354)", "T1 sequence (whole entry)": "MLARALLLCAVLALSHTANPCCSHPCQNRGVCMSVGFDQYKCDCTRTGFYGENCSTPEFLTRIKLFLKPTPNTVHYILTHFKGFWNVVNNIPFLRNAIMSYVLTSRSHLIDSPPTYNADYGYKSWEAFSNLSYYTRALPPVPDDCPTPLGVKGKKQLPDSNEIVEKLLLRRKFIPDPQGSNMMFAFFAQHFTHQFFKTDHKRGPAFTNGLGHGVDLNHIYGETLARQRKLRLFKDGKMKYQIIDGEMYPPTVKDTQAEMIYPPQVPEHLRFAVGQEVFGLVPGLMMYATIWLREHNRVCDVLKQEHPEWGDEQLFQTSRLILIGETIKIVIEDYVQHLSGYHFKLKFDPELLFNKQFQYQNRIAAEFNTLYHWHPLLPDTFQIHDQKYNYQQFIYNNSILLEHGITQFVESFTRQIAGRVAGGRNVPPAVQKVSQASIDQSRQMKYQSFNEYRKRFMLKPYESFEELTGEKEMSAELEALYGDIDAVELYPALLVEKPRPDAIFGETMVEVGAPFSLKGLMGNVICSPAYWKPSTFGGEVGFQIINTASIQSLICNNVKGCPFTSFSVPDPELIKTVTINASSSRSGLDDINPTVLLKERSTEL"}, "[9]": {"test_system": "Mus musculus", "assay": "Antiinflammatory activity in Swiss albino mouse model of carrageenan-induced paw edema assessed as reduction in paw thickness at 5 mg/kg, administered 30 mins prior to carrageenan challenge and measured upto 360 mins relative to control", "assay_type": "functional", "set-up": "scale not given: the % may be the effect or the level left", "conditions": "time 390 min, 6.5 h", "summary_of_the_method": "as §1"}, "[10]": {"assay": "Half life in Swiss albino mouse at 10 mg/kg, ip measured upto 24 hrs by LC-MS analysis", "assay_type": "ADME, organism-based", "conditions": "in vivo", "summary_of_the_method": "as §2"}, "[11]": {"test_system": "Glycine max"}, "[12]": {"molecular_target": "T1, Prostaglandin G/H synthase 2 (Homo sapiens)", "remark": "listed apart in the source"}, "[13]": {"test_system": "Glycine max", "assay": "Binding affinity to soybean 5-LOX assessed as change in entropy by isothermal titration calorimetry", "summary_of_the_method": "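ITC at 25 °C in 0.1 M Tris buffer. Ligand at 100 μM in DMSO:Tris (1:9) titrated from a syringe stirred at 500 rpm into enzyme in the sample cell, 120 s spacing. 40 × 1 μL injections, except COX-1 at 20 × 2 μL. Buffer-only control titrations were subtracted.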"}, "[14]": {"test_system": "Mus musculus", "assay": "Antiinflammatory activity against Swiss albino mouse assessed as reduction in carragenan-induced paw edema at 0.5 mg/kg treated 30 mins prior to carrageenan challenge and measured upto 360 mins relative to control", "assay_type": "functional", "set-up": "scale not given: the % may be the effect or the level left", "conditions": "time 390 min, 6.5 h", "summary_of_the_method": "as §1"}, "[15]": {"molecular_target": "T2, Prostaglandin G/H synthase 1 (Ovis aries) (UniProt P05979)", "T2 sequence (whole entry)": "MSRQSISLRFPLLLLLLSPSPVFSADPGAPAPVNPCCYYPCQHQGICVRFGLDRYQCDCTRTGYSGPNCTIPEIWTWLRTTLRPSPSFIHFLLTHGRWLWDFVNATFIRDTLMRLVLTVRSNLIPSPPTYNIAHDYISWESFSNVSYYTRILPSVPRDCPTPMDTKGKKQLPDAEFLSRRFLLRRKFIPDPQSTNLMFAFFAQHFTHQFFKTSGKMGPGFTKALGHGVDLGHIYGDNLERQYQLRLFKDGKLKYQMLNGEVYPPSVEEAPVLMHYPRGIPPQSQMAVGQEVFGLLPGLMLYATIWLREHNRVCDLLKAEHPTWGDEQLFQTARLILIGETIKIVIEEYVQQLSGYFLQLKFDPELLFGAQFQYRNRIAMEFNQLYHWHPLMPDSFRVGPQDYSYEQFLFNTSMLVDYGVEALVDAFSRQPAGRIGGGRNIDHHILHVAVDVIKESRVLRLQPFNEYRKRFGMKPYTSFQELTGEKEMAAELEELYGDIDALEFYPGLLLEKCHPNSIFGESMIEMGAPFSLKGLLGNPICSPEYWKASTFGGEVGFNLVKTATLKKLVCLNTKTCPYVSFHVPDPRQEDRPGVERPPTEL"}, "[16]": {"test_system": "Glycine max", "remark": "listed apart in the source"}, "[17]": {"test_system": "Mus musculus", "assay": "Analgesic activity in Swiss albino mouse assessed as inhibition of acetic acid-induced writhing at 5 mg/kg, ip preincubated for 30 mins with L-arginine followed by compound addition for 30 mins prior to acetic acid challenge and measured after 30 mins", "assay_type": "functional, organism-based", "conditions": "time 60.0 min"}, "[18]": {"molecular_target": "T1, Prostaglandin G/H synthase 2 (Homo sapiens)", "remark": "listed apart in the source"}, "[19]": {"molecular_target": "T2, Prostaglandin G/H synthase 1 (Ovis aries)", "remark": "listed apart in the source"}}, "note": "Active and inactive are the calls of the source. No cut-off for these calls is given here."}
{"smiles": "O=C(O)Cn1nncc1CO[C@@H](C(=O)O)[C@@H](OCc1cnnn1CC(=O)O)C(=O)O", "values": [{"measurement": "Activity", "setting": "[1]", "value": 65, "unit": "%"}, {"measurement": "Ka", "setting": "[2]", "value": 11800, "unit": "M⁻¹"}, {"measurement": "Activity", "setting": "[3]", "value": 38.5, "unit": "%"}, {"measurement": "Activity", "setting": "[4]", "value": 36.5, "unit": "%"}, {"measurement": "Activity", "setting": "[5]", "value": "Active"}, {"measurement": "Cmax", "setting": "[6]", "value": 26000, "unit": "ng/mL"}, {"measurement": "Activity", "setting": "[7]", "value": 1.6, "unit": "ng/mL"}, {"measurement": "deltaG", "setting": "[8]", "value": -7.88, "unit": "kcal/mol"}, {"measurement": "Activity", "setting": "[9]", "value": 33, "unit": "%"}, {"measurement": "half-life", "setting": "[10]", "value": 8.74, "unit": "h"}, {"measurement": "deltaH", "setting": "[11]", "value": -9.99, "unit": "kcal/mol"}, {"measurement": "deltaH", "setting": "[12]", "value": -10.5, "unit": "kcal/mol"}, {"measurement": "TdeltaS", "setting": "[13]", "value": -2.99, "unit": "kcal/mol"}, {"measurement": "Activity", "setting": "[14]", "value": 2, "unit": "%"}, {"measurement": "Ka", "setting": "[15]", "value": "1.64 10^3/M"}, {"measurement": "Ka", "setting": "[16]", "value": "1.33 10^5/M"}, {"measurement": "Activity", "setting": "[17]", "value": "Active"}, {"measurement": "Ka", "setting": "[18]", "value": "6.07 10^5/M"}, {"measurement": "deltaH", "setting": "[19]", "value": -600, "unit": "kcal/mol"}]}
